Bioassay records as filed in PubChem BioAssay.
Hits are enriched below; roughly 1.8% of the tested compounds scored in any of these assays.
APOBEC3A inh = human APOBEC3A DNA deaminase inhibition | 330,000 tested, 0.41% active | inhibition, % at 20 µM | P31941 | recombinant A3A, FAM/TAMRA ssDNA deamination fluorescence | AID 493011;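 active means at least 40% inhibition at 20 µM here, with at most 30% in a related deaminase screen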;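 further: plate controls were A3A with DMSO for no effect and wells lacking A3A enzyme for full effect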
Tb MetRS inh = Trypanosoma brucei MetRS inhibition; purified T. brucei MetRS, ATP depletion, Kinase-Glo luminescence; inhibition, % at 11.9 µM; 360,000 tested, 0.4% active; AID 624268;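 active means inhibition above a per-plate cutoff of the control wells' mean inhibition plus 3 SD, cut at about 5.5% in these data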;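 further: 0% = DMSO wells median and 100% = median of wells with control inhibitor compound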
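Test system – parasite MetRS enzyme · Reagent – substrates ATP, L-methionine and bulk Escherichia coli tRNA · Doses – 11.9 µM compound single dose, 0.9% DMSO · Times – 15 min enzyme-compound preincubation, 2 h reaction, 10 min detection, 25 °C · Signal – Kinase-Glo luminescence, ATP depletion format · Controls – DMSO-only wells as low control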
p-CIP stab down = p/CIP protein destabilization. F442A p/CIP-EGFP cells, EGFP fluorescence, 16 h. decrease of EGFP signal, % at 10 µM. 290,000 tested, 0.01% active. AID 1984. Q05BA5;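 active means EGFP signal decrease of at least 30% at 10 µM or well 3 SD below plate mean, unless failing retest; inactive means the rest, including hits failing retest or dose response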
A3G deaminase = APOBEC3G (human) deaminase inhibition; Q9HC16; recombinant A3G, ssDNA deamination FAM/TAMRA fluorescence; inhibition, % at 20 µM; 330,000 tested, 0.28% active;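 active means inhibition of at least 40% at 20 µM, with no more than 30% in the related APOBEC3A deaminase screen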;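 further: plate controls were DMSO wells with A3G for no effect and wells lacking A3G enzyme for full effect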
Target sequence (Q9HC16 whole entry, looked up): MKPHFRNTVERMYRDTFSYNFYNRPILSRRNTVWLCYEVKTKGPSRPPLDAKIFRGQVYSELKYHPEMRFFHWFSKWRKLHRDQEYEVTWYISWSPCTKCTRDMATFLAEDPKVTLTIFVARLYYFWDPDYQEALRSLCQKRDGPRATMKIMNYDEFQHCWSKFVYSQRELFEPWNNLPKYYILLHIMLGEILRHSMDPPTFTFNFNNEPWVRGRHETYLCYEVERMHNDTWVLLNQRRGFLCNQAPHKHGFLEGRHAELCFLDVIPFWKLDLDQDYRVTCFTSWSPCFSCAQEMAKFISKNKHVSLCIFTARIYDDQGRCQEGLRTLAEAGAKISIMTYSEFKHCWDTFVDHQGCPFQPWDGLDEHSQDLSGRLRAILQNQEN
PHOSPHO1 inh = blocks human PHOSPHO1 phosphatase activity; Q8TCT1; recombinant PHOSPHO1, absorbance phosphatase assay; inhibition, % at 13.3 µM; 290,000 tested, 1.1% active; AID 1565; in the data active means inhibition above about 60%
Target sequence (Q8TCT1 whole entry, looked up): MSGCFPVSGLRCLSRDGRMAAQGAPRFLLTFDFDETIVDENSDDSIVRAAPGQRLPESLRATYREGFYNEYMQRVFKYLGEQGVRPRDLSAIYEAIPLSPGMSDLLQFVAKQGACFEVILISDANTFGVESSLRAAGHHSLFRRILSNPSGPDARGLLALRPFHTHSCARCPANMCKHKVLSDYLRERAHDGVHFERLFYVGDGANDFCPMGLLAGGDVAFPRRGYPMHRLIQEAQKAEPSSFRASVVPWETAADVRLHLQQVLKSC
* marks the source's active call; other numbers are inactive results; . = no result shown.

SMILES	APOBEC3A inh	Tb MetRS inh	p-CIP stab down	A3G deaminase	PHOSPHO1 inh
CCOC(=O)C1=C(CSc2nc(-c3ccncc3)ccc2C#N)OC(N)=C(C#N)C1c1cccnc1 (stereo not given)	-1.4	-0.1	-21.0	-3.7	61.0*
Cc1cc(C(F)(F)F)nn1CC(=O)NNC(=S)Nc1ccc(F)cc1	-1.6	-0.2	-6.4	-4.4	85.8*
Cc1cc(=O)[nH]c2ccc(S(=O)(=O)N3CCOCC3)cc12	1.3	-0.1	-10.2	-1.0	72.8*
COc1ccc(-n2c(-c3ccc(C)cc3)n[nH]c2=S)cc1	-4.3	0.0	-5.1	27.1	-0.9
CCn1c(COc2ccccc2)nnc1SCC(=O)c1cccc([N+](=O)[O-])c1	-5.6	-0.1	9.7	-7.1	-56.6
O=C(NCc1cccc(C(F)(F)F)c1)c1c[nH]c(=O)s1	.	1.5	.	.	.
Cc1ccc(O)c(NC(=O)c2cc(C)no2)c1	-8.6	0.8	0.7	-6.8	-3.5
O=C(O)C1Sc2[nH]c(=O)sc2C2c3cc(Cl)ccc3OC(=O)C12 (stereo not given)	-3.0	-0.1	-26.7	-4.4	89.4*
Brc1cccc(-c2nnc3sc(CNCc4ccco4)cn23)c1	-3.3	-0.3	2.4	-4.8	82.8*
CC(c1ccccc1)n1c(Cn2ncc3ccccc3c2=O)n[nH]c1=S (stereo not given)	-5.4	-0.3	-6.2	29.8	-54.5
CCCCn1c(N)c(N(Cc2ccccc2OC)C(=O)C(C)Oc2ccc(Cl)cc2)c(=O)[nH]c1=O (stereo not given)	1.1	-0.5	-12.1	-3.4	62.6*
CCC(C)[C@H](NC(=O)N1CCC(Cc2ccccc2)CC1)C(=O)O (stereo not given in full)	1.9	-0.5	-1.6	1.1	24.8
CCc1cc(C(=O)N2CCOCC2)c(NC2=NS(=O)(=O)c3ccccc32)s1	-3.3	-0.3	-7.7	-4.3	83.6*
Cc1ccc2nc(SCC(=O)c3cc(C)n(C)c3C)[nH]c2c1	-4.7	-0.4	-5.7	-6.9	71.0*
O=C(CN(c1ccc(Br)cc1)S(=O)(=O)c1ccc(Cl)c([N+](=O)[O-])c1)NCC1CCCO1 (stereo not given)	.	0.4	.	.	.
CCn1c(-c2ccc(F)cc2)n[nH]c1=S	13.5	-0.7	4.3	33.5	-9.8
CCNC(=S)NNC(=O)Nc1ccccc1	1.7	-0.2	0.5	-1.8	78.9*
CCOC(CCn1ccc(O)c(Cc2ccc(Cl)cc2)c1=O)OCC	-7.0	0.4	2.0	-13.0	.
O=C(Nc1ccc(F)cc1F)NC1CC1	0.5	-1.1	0.8	-0.4	-40.0
Cc1cc(C(=O)CSc2nc3ccc(Cl)cc3[nH]2)c(C)n1CC1CCCO1 (stereo not given)	3.3	0.8	-11.3	-5.7	99.8*
CCc1nc(SCC(=O)c2ccc(C)c(C)c2)n[nH]1	-1.4	-0.6	-13.1	-8.8	99.0*
C[C@H]1C=C(C(=O)NCc2nc3ccccc3[nH]2)O[C@@H](OCc2ccc(CO)cc2)C1	-3.2	23.9*	-3.1	-10.2	35.3
NS(=O)(=O)c1ccc(NC(=O)C2C3C=CC(C3)C2C(=O)O)cc1 (stereo not given)	-0.2	-0.9	-0.4	2.5	60.1*
Cc1ccc(N=C2CSC(=O)N2)cc1	-0.1	-0.3	-16.0	-12.2	16.1
COc1ccc2c(C)c(CC(=O)N3CCN(C(=O)C4COc5ccccc5O4)CC3)c(=O)oc2c1 (stereo not given)	0.5	-0.8	-6.1	-2.0	63.6*
SMILES	APOBEC3A inh	Tb MetRS inh	p-CIP stab down	A3G deaminase	PHOSPHO1 inh
COc1nc(NCCN2CCOCC2)nc(Nc2ccccc2)n1	0.7	-0.2	1.5	-1.8	-40.4
O=C(NCc1ccccc1)C1(c2cccc(F)c2)CCCC1	-3.6	-1.2	-10.8	-8.0	15.0
NC(=O)c1nn(-c2ccccc2)nc1NC(=O)Cn1nnc(-c2ccccc2)n1	0.6	0.5	-1.3	0.1	-21.6
O=C1S/C(=C/c2ccc(N3CCOCC3)o2)C(=O)N1Cc1c(F)cccc1Cl	13.2	-1.2	-18.6	-3.3	68.6*
CC(C)(C)CC(=O)NC(=S)N1CCCCCC1	0.2	-0.9	11.8	-7.3	69.4*
S=c1[nH]nc(-c2cccc(Br)c2)o1	-5.3	0.1	-3.5	-0.5	27.0
CCN(C(=O)COC(=O)CCC(=O)c1ccc(Cl)cc1)c1c(N)n(Cc2ccccc2)c(=O)[nH]c1=O	.	-0.2	.	.	.
O=C1[C@@H]2Cc3c([nH]c4ccccc34)C(c3ccc(Cl)cc3)N2C(=O)CN1CCO (stereo not given in full)	-0.4	6.0*	2.7	-1.6	2.8
Fc1ccc(-n2[nH]nnc2=S)cc1N1CCCC1	-5.5	0.4	-4.6	0.6	77.7*
O=C(O)CN1C(=O)/C(=C/c2ccccc2Br)Oc2ccccc21	-3.5	0.0	-10.3	-10.5	43.7
CC(=O)NCCCc1nc2ccccc2n1Cc1cc(C)ccc1C	-4.8	-0.3	-5.2	-6.6	64.3*
Cc1cc(NS(=O)(=O)c2cc(Cl)sc2Cl)no1	-1.6	-0.1	1.0	-3.9	39.9
O=[N+]([O-])c1cccc(C(=S)N2CCN(c3ccccc3)CC2)c1	-5.2	-0.1	-13.9	18.6	78.6*
Oc1ccc(N=Nc2ccc3c(c2)OCCO3)c2ncccc12	5.2	-1.1	-0.9	-0.6	16.2
CCCC(C)NC(=O)CSc1nnc(-c2c[nH]c3ccccc23)o1 (stereo not given)	0.6	2.3	-4.6	-7.4	73.2*
CCOc1ccc2nc(SC3CC(=O)N(c4ccc(C)cc4)C3=O)sc2c1 (stereo not given)	-6.8	-0.9	-5.6	-5.9	84.3*
COc1ccc(S(=O)(=O)N2CCCCCC2)cc1C(=O)N(C)Cc1ccc(C(C)(C)C)cc1	3.0	-0.4	-6.0	-4.1	21.8
NS(=O)(=O)c1ccc(NC(=O)c2c(Cl)cccc2Cl)cc1	-2.2	-0.4	-15.4	-2.0	51.8
CC(OC(=O)c1cc(Br)ccc1O)C(=O)NC1(C#N)CCCCC1 (stereo not given)	2.3	0.1	.	-1.3	.
O=[N+]([O-])c1ccc(N/N=C/c2ccc[nH]2)cc1	.	-0.2	-32.0	.	90.4*
O=C(O)c1ccccc1Nc1cc(Cl)c2nonc2c1[N+](=O)[O-]	-0.7	0.3	1.3	-3.6	.
N#CCCn1nc(-c2ccc([N+](=O)[O-])cc2)cc1Nc1ccccc1NC(=O)C(F)(F)F	-4.5	-0.8	-21.5	-1.4	-46.2
CC(=O)c1cccc(NC(=O)COC(=O)c2n[nH]c3ccccc23)c1	-0.3	0.2	7.6	-5.4	4.5
O=C(CSc1nc2ccc(Cl)cc2[nH]1)c1cccs1	0.4	0.9	-7.3	1.4	0.1
Cn1c(CSCc2ccc(Cl)cc2)nnc1SCC(=O)Nc1nc2ccccc2s1	1.2	-0.5	-6.1	4.1	73.3*
CS(=O)(=O)N(Cc1ccc(Cl)cc1)c1ccc(C(=O)N2CCN(c3ccccc3)CC2)cc1	63.6	0.0	2.0	30.7	99.8*
